This note sets out measurements from ChEMBL document CHEMBL4665791 (J Med Chem, 2020).

Data set [1] can be described thus: Cytotoxicity against human iPSC-derived neurons assessed as effect on cell-rounding. Format: tissue-based. The following applies: induced pluripotent stem cell-derived neuron.
A short description of data set [2]: Cytotoxicity against human iPSC-derived neurons assessed as decrease in SNAP25 signal. The conditions noted are these: induced pluripotent stem cell-derived neuron. Type of data set: tissue-based.
For data set [3], the system named is HEK293. In words: Cytotoxicity against HEK293 cells assessed inhibition of cell proliferation after 24 hrs by MTT assay. Type of data set: cell-based. The conditions noted are these: Homo sapiens, HEK293, 24 h. The essentials:
(§1)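 HEK293T cells in DMEM with 10% FBS and 1% Pen Strep were seeded at 5,000 cells/well and left 24 h at 37 °C, 5% CO2. Compounds were then added as 2-fold dilutions from 100 to 3.13 μM (1% DMSO) for 24 h. MTT was added for 4 h, and formazan was dissolved in acidified isopropanol. A570 was read with 630 nm background subtracted, normalized to DMSO control, and fitted with a four-parameter curve for IC50.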
A general note: Formazan colour is commonly taken as a measure of viable cells.

Data set [4] has as its system HEK293. In words: Cytotoxicity against HEK293 cells assessed inhibition of cell proliferation up to 100 uM after 24 hrs by MTT assay. Type of data set: cell-based. The following applies: human, hek293, 24 h. The essentials: as §1

As for `CS(=O)(=O)SCCCCCCCN(O)C(=O)/C=C/c1ccc(Cl)cc1Cl`, the Activity entry in data set [1] and in data set [2] was “Non-Toxic” throughout.

Usually IC50 stands for the midpoint of a concentration-inhibition curve. High values mean a need for much substance, low ones inhibition by little substance. Regarding `CS(=O)(=O)SCCCCCCN(O)C(=O)/C=C/c1ccc(Cl)cc1Cl`, the Activity entry in data set [1] and in data set [2] was “Non-Toxic” in each case. Also, the IC50 with HEK293 [3] turned out to be 60 µM.

With `CS(=O)(=O)SCCCCCNC(=O)CC(CC(=O)NO)c1ccc(Cl)cc1Cl` (configuration not stated), the Activity entry in data set [1] and in data set [2] was “Toxic” each time.

In the case of `CS(=O)(=O)SCCCNC(=O)CC(CC(=O)NO)c1ccc(Cl)cc1Cl` (configuration not stated), the Activity result is “Toxic” in data set [1], “Non-Toxic” in the data set on HEK293 [4] and “Toxic” in data set [2].

With `CS(=O)(=O)SCCCCCCNC(=O)CC(CC(=O)NO)c1ccc(Cl)cc1Cl` (configuration not stated), the Activity entry in data set [1] and in data set [2] was “Toxic” in each case.

As to `CCCCCNC(=O)CC(CC(=O)NO)c1ccc(Cl)cc1Cl` (configuration not stated), in the data set with HEK293 [4], the Activity entry is “Non-Toxic”.

With `CS(=O)(=O)SCCCCCN(O)C(=O)/C=C/c1ccc(Cl)cc1Cl`, the Activity result in data set [1] and in data set [2] was “Non-Toxic” each time.

As to `CS(=O)(=O)SCCCCNC(=O)CC(CC(=O)NO)c1ccc(Cl)cc1Cl` (configuration not stated), the Activity result in data set [1] and in data set [2] was “Toxic” each time.
